The values below come from PubChem BioAssay.

Assay [1] in a line: SK-BR-3 cell growth inhibitors, pilot screen, 24 h, human (AID 572;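 active = viability at or below 10% of carrier control in both of two separate runs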;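 note: compound exposure lasted between 18 and 24 h rather than exactly 24 h; 100% = carrier-treated control wells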). The conditions noted are these: SK-BR-3 viability, CellTiter-Glo luminescence, at 10 µM, stronger effect = lower value.
The nature of assay [2]: HUVEC growth inhibition – cell-based, human, primary screen (AID 575;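 active = viability at or below 30% in both replicate assays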;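 note: 100% = median of untreated cell wells with 0.1% DMSO on each plate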). The note with it: HUVEC proliferation, CellTiter-Glo luminescence, 72 h; at 10 µM; stronger effect = lower value. The essentials: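 material = primary HUVEC, no more than 12 passages | input = 1250 cells per well | controls = vehicle and MePR control wells | measured by = CTG luminescence | times = 72 h compound incubation | format = collagen-coated 384-well format | read-out = % viability vs DMSO wells | doses = single 10 µM dose, 0.1% DMSO, from 5x medium stock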

Assay [3] in a line: growth inhibitors of H69AR lung tumor, primary screen, human, duplicate replicates (AID 580;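 active = viability at or under a set limit in both replicates, limit being median viability minus 3 SD, cut at about 48% in these data, passing the limit was not always enough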;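 note: 100% = mean luminescence of untreated wells and 0% = no signal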). The conditions noted are these: H69AR lung tumor cells viability, ATP luminescence, 72 h; at 10 µM; stronger effect = lower value.
The nature of assay [4]: reversal of MRP1-mediated doxorubicin resistance, pilot screen, H69AR cells, doxorubicin co-treatment (AID 601). The conditions noted are these: CellTiter-Glo, 72 h, at 10 µM; for differential viability (reversal): stronger effect = higher value.
Assay [5] in a line: 384-well plate pilot, post-Golgi transport modulator project, inhibition of yeast transport mutant growth (AID 636; in the data active = inhibition above about 31%). The conditions noted are these: absorbance 615 nm, about 18 h, stronger effect = higher value.
Assay [6] is described as follows: growth suppression of yeast trafficking mutant, preliminary HTS, modulators of trafficking downstream of Golgi apparatus project, 1536-format plate, OD 615 nm (AID 637; in the data active = inhibition above about 30%). The conditions noted are these: yeast transport mutant growth, absorbance 615 nm, 18 h; stronger effect = higher value.
The mark [7] stands for this setting: H69AR cells + 2 uM doxorubicin, measured here: viability with 2 uM doxorubicin, stronger effect = lower value.
[8] abbreviates: H69AR cells, compound alone cytotoxicity.

The structures appear in SMILES notation. Activity calls are given as the source filed them.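 Rule for the calls, unless noted: active = viability loss from added drug above about 55%, and viability with drug at most 40%, in both replicates (limit read from the data, passing the limit was not always enough); inconclusive = both conditions met in only one replicate; inactive = neither replicate meets both conditions.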

`COC(=O)c1cc(S(=O)(=O)N2CCOCC2)c(N2CCOCC2)cc1N1CCOCC1`: the viability is 124% (inactive) in assay [1]; 102% (inactive) in assay [2]; 85.5% (inactive) in assay [3]; 72.1% in assay [4] (setting [7]); 85.5% in assay [4] (setting [8]). For the same compound, in assay [4] (H69AR cells + 2 uM doxorubicin), the differential viability (reversal) was 13.4% (inactive). Further, the inhibition in assay [5] is -0.14% (inactive); in assay [6], -2.91% (inactive).
Take `Cc1nnc(NC(=O)C2CCCO2)s1` (configuration not stated): the viability in assay [1] is 90% (inactive); in assay [2], 105% (inactive); in assay [3] it was 96.4% (inactive); in assay [4] (setting [7]) it was 107%; in assay [4] (setting [8]), 96.4%. For the same compound, the differential viability (reversal) in assay [4] (H69AR cells + 2 uM doxorubicin) is -10.5% (inactive). The inhibition in assay [5] is -2.47% (inactive); in assay [6], -0.91% (inactive).
For `c1ccc(-c2nc3ccccc3nc2-c2ccccn2)nc1`, the viability in assay [1] is 89% (inactive); in assay [2], 107% (inactive); in assay [3], 89.5% (inactive); in assay [4] (setting [7]), 99.1%; in assay [4] (setting [8]), 89.5%. The differential viability (reversal) in assay [4] (H69AR cells + 2 uM doxorubicin) is -9.55% (inactive). The inhibition in assay [5] is -1.17% (inactive); in assay [6], 0.98% (inactive).
`O=C(NCC12CC3CC(C1)CC(CNC(=O)N1CCCC1)(C3)C2)N1CCCC1`: the viability in assay [1] is 78% (inactive); in assay [2], 90.1% (inactive); in assay [3], 84.8% (inactive); in assay [4] (setting [7]) it was 89.5%; in assay [4] (setting [8]), 84.8%. Moreover, in assay [4] (H69AR cells + 2 uM doxorubicin), the differential viability (reversal) is -4.64% (inactive). The inhibition was -10.3% (inactive) in assay [5] and 1.77% (inactive) in assay [6].
Regarding `Cc1ccc2c(c1C)NC(=O)C2(O)CC(=O)c1ccc2c(c1)OCO2` (configuration not stated), the viability in assay [1] is 88% (inactive); in assay [2] it was 83.2% (inactive); in assay [3] it was 88% (inactive); in assay [4] (setting [7]) it was 94%; in assay [4] (setting [8]), 88%. Moreover, in assay [4] (H69AR cells + 2 uM doxorubicin), the differential viability (reversal) was -5.94% (inactive). Moreover, the values for the inhibition in assay [5] and in assay [6] were -1.1% (inactive) and 2.9% (inactive), respectively.
On to `Cc1ccc(Cn2c(SCC(N)=O)nc3c2c(=O)n(C)c(=O)n3C)cc1`, for which the viability in assay [1] is 106% (inactive); in assay [2], 86.9% (inactive); in assay [3], 86.4% (inactive); in assay [4] (setting [7]) it was 82.9%; in assay [4] (setting [8]) it was 86.4%. For the same compound, in assay [4] (H69AR cells + 2 uM doxorubicin), the differential viability (reversal) was 3.46% (inactive). Also, the inhibition in assay [5] was -2.4% (inactive); in assay [6] it was -6.55% (inactive).
For `CC(C)c1ccc(CNc2ccc(N3CCOCC3)cc2)cc1`, the viability in assay [1] was 74% (inactive); in assay [2], 81.7% (inactive); in assay [3], 88.4% (inactive); in assay [4] (setting [7]), 87.5%; in assay [4] (setting [8]), 88.4%. Besides, the differential viability (reversal) in assay [4] (H69AR cells + 2 uM doxorubicin) was 0.93% (inactive). Moreover, the figures for the inhibition in assay [5] and in assay [6] were -6.89% (inactive) and -5.82% (inactive), respectively.
Regarding `CC(=O)SCCC(=O)Nc1ccccc1`, the viability in assay [1] was 88% (inactive); in assay [2], 87.2% (inactive); in assay [3], 92.5% (inactive); in assay [4] (setting [7]) it was 87.3%; in assay [4] (setting [8]), 92.5%. Besides, in assay [4] (H69AR cells + 2 uM doxorubicin), the differential viability (reversal) was 5.22% (inactive). Besides, the inhibition was -7.12% (inactive) in assay [5] and 0.81% (inactive) in assay [6].
On to `O=C(Nc1ccc(F)cc1)N(CCCN1CCOCC1)Cc1cc2cc3c(cc2[nH]c1=O)OCO3`, for which the viability was 85% (inactive) in assay [1]; 105% (inactive) in assay [2]; 90.8% (inactive) in assay [3]; 83.1% in assay [4] (setting [7]); 90.8% in assay [4] (setting [8]). In addition, the differential viability (reversal) in assay [4] (H69AR cells + 2 uM doxorubicin) was 7.71% (inactive). The inhibition in assay [5] was -7.97% (inactive); in assay [6], 2.55% (inactive).
In the case of `CC(=O)SCC(=O)N=c1sc2cc(F)ccc2n1C`, the viability in assay [1] is 90.5% (inactive); in assay [2] it was 75.5% (inactive); in assay [3], 93.4% (inactive); in assay [4] (setting [7]), 96.1%; in assay [4] (setting [8]) it was 93.4%. Also, the differential viability (reversal) in assay [4] (H69AR cells + 2 uM doxorubicin) was -2.64% (inactive). Moreover, the values for the inhibition in assay [5] and in assay [6] were -5.26% (inactive) and 7.78% (inactive), respectively.
For `CCc1ccccc1NC(=O)c1ccoc1C`, the viability is 102% (inactive) in assay [1]; 107% (inactive) in assay [2]; 101% (inactive) in assay [3]; 90.2% in assay [4] (setting [7]); 101% in assay [4] (setting [8]). In assay [4] (H69AR cells + 2 uM doxorubicin), the differential viability (reversal) is 10.8% (inactive). Moreover, the values for the inhibition in assay [5] and in assay [6] were 1.78% (inactive) and 4.19% (inactive), respectively.
In the case of `Cc1nnc(C)c2c(C)n(Cc3ccc4c(c3)OCO4)c(C)c12`, the viability was 76% (inactive) in assay [1]; 91% (inactive) in assay [2]; 80.9% (inactive) in assay [3]; 74.8% in assay [4] (setting [7]); 80.9% in assay [4] (setting [8]). Further, the differential viability (reversal) in assay [4] (H69AR cells + 2 uM doxorubicin) is 6.03% (inactive). Further, the values for the inhibition in assay [5] and in assay [6] were -0.55% (inactive) and 24.5% (inactive), respectively.
As for `CCC(C(=O)OCCN(CC)CC)c1ccccc1` (configuration not stated), the viability is 114% (inactive) in assay [1]; 86.8% (inactive) in assay [2]; 86.7% (inactive) in assay [3]; 87.5% in assay [4] (setting [7]); 86.7% in assay [4] (setting [8]). In addition, in assay [4] (H69AR cells + 2 uM doxorubicin), the differential viability (reversal) was -0.8% (inactive). Also, the values for the inhibition in assay [5] and in assay [6] were -1.56% (inactive) and 2.33% (inactive), respectively.
As for `CC(=O)c1c(C)nn(C(C)CC(=O)O)c1C` (configuration not stated), the viability in assay [1] was 113% (inactive); in assay [2], 97.8% (inactive); in assay [3] it was 97.5% (inactive); in assay [4] (setting [7]), 89.3%; in assay [4] (setting [8]) it was 97.5%. Also, the differential viability (reversal) in assay [4] (H69AR cells + 2 uM doxorubicin) is 8.11% (inactive). The inhibition is -1.95% (inactive) in assay [5] and -4.75% (inactive) in assay [6].
On to `c1ccc(-c2cc(CSc3nc4ccccc4[nH]3)on2)cc1`, for which the viability was 94% (inactive) in assay [1]; 91.8% (inactive) in assay [2]; 102% (inactive) in assay [3]; 86.5% in assay [4] (setting [7]); 102% in assay [4] (setting [8]). Also, the differential viability (reversal) in assay [4] (H69AR cells + 2 uM doxorubicin) is 15.5% (inactive). Moreover, the results for the inhibition in assay [5] and in assay [6] were -6.13% (inactive) and 3.09% (inactive), respectively.
For `O=C(NCCN1CCOCC1)c1ccc(CS(=O)(=O)Cc2ccccc2F)o1`, the viability in assay [1] is 59% (inactive); in assay [2], 102% (inactive); in assay [3], 108% (inactive); in assay [4] (setting [7]) it was 107%; in assay [4] (setting [8]) it was 108%. In addition, the differential viability (reversal) in assay [4] (H69AR cells + 2 uM doxorubicin) is 0.59% (inactive). Further, the figures for the inhibition in assay [5] and in assay [6] were -3.84% (inactive) and 1.64% (inactive), respectively.
For `COc1ccccc1-c1noc(-c2ccco2)n1`, the viability was 102% (inactive) in assay [1]; 91% (inactive) in assay [2]; 90.7% (inactive) in assay [3]; 93.5% in assay [4] (setting [7]); 90.7% in assay [4] (setting [8]). Besides, the differential viability (reversal) in assay [4] (H69AR cells + 2 uM doxorubicin) was -2.78% (inactive). Also, the values for the inhibition in assay [5] and in assay [6] were 0% (inactive) and -3.55% (inactive), respectively.
Regarding `CC(=O)Nc1ccc(NC(=O)Cn2cnc3c(cnn3C(C)(C)C)c2=O)cc1`, the viability in assay [1] is 101% (inactive); in assay [2], 87.9% (inactive); in assay [3], 98.9% (inactive); in assay [4] (setting [7]), 85.1%; in assay [4] (setting [8]), 98.9%. Moreover, the differential viability (reversal) in assay [4] (H69AR cells + 2 uM doxorubicin) is 13.8% (inactive). The inhibition in assay [5] was -5.47% (inactive); in assay [6], 3.27% (inactive).
As for `COc1ccc(OCC(=O)Nc2ccc(N3CCOCC3)c(Cl)c2)cc1`, the viability in assay [1] was 99% (inactive); in assay [2] it was 96.1% (inactive); in assay [3] it was 90.3% (inactive); in assay [4] (setting [7]) it was 88.2%; in assay [4] (setting [8]), 90.3%. Further, the differential viability (reversal) in assay [4] (H69AR cells + 2 uM doxorubicin) was 2.16% (inactive). Moreover, the values for the inhibition in assay [5] and in assay [6] were -4.25% (inactive) and -2.1% (inactive), respectively.
